PKA-R1A activ: activates the PKA-R1A holoenzyme complex | AID 504707 | activation, % at 11.4 µM | P00514+P68181 | 340,000 tested, 0.083% active | PKA-R1A dissociation, Cy5-IP20 fluorescence polarization; scaled: DMSO 0%, 113 µM cGMP 100%;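 active = percent activation above the mean of all tested compounds plus 3 SD, cut at about 19% in these data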;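 also: higher means more PKAc released from R1A so a rise in polarization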
S100A4 MyoIIA: S100A4-myosin IIA interaction inhibition. 360,000 tested, 0.14% active. inhibition, % at 10.7 µM. S100A4/TAMRA-MyoIIA peptide fluorescence polarization. P26447. AID 652163;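 active = mean inhibition of at least 70% across replicates, with every replicate also reaching that level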
Target sequence (P26447 whole entry, looked up): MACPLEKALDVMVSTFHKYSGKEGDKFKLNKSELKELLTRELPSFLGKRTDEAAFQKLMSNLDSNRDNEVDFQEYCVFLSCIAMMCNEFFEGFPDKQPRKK
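Test system: S100A4 monomer protein; Medium: HEPES pH 7.2 with CaCl2, KCl, NaCl, DTT, Triton; Probe or stimulus: TAMRA-labelled myosin IIA heavy-chain peptide probe, 5 nM; Doses: one dose per compound; Times: polarization read 5 min after assay mix addition, stable 5–60 min; Benchmarks: neutral control DMSO, positive control TFP.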
PKA-R2B activ: activates the human PKA-R2B holoenzyme complex; P22694+P31323; activation, % at 11.4 µM; PKA-R2B holoenzyme dissociation, Cy5-IP20 fluorescence polarization; R2B truncated from residue 108, S112A mutant; 0% DMSO only, 100% 113 µM cGMP; AID 504700; 340,000 tested, 0.079% active;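 active = activation above a cutoff set at the mean over all compounds plus 3 SD, cut at about 18% in these data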;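 also: higher means more holoenzyme dissociation and a rise in polarization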
CRFBP-R2 block: CRF-BP/CRF-R2 complex antagonism; HEK293 CRF-R2/CRF-BP, CRF-induced calcium fluorescence; inhibition, % at 11.8 µM; 350,000 tested, 0.59% active; AID 588475;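 active = inhibition of the ligand-induced calcium signal above about 50% at the single tested concentration, limit read from the data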
SIRT5 inh: inhibitors of human sirtuin-5 desuccinylase; Q9NXA8; Purified SirT5, succinyl-peptide AMC, trypsin-coupled fluorescence; inhibition, % at 15 µM; 330,000 tested, 1.1% active; in the data active = inhibition above about 15%
Target sequence (Q9NXA8 whole entry, looked up): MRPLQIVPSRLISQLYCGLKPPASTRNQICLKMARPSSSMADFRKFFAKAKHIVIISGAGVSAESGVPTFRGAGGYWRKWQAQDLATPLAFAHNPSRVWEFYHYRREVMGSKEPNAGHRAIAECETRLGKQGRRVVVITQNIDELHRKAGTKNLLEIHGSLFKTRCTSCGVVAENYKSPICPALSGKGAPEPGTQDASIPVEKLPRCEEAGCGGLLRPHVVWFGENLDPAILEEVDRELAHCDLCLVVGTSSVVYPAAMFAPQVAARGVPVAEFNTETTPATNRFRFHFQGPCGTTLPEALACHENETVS
The depositor's hits bear a star; nt = not tested or not shown; ! = not confirmed by another sample. Rows were chosen to be rich in hits. Some 1.5% of all compounds tested hit in one or more screens of this group.

SMILES	PKA-R1A activ	S100A4 MyoIIA	PKA-R2B activ	CRFBP-R2 block	SIRT5 inh
Cc1ccc(S(=O)(=O)Nc2ccc3c(c2)C(=O)N([C@H](C)CO)C[C@@H](C)[C@@H](CN(C)CC2CCCCC2)OCCCC[C@H](C)O3)cc1	nt	5	nt	nt	18*
Cc1ccc(S(=O)(=O)Nc2ccc3c(c2)C(=O)N([C@@H](C)CO)C[C@@H](C)[C@H](CN(C)C(=O)Nc2ccc(F)cc2)O3)cc1	nt	12	nt	nt	0
C[C@@H]1CN([C@@H](C)CO)C(=O)CCCn2cc(nn2)CO[C@H]1CN(C)S(=O)(=O)c1ccc(Oc2ccccc2)cc1	nt	82*!	nt	nt	-3
Cc1n[nH]c(=S)n(/N=C/c2cccs2)c1=O	-2	-1	3	115*	3
C[C@H](CO)N1C[C@H](C)[C@@H](CN(C)Cc2ccc(Oc3ccccc3)cc2)Oc2c(NC(=O)Nc3ccc(F)cc3)cccc2C1=O	nt	-11	nt	nt	-1
CC1=C(N2CCOCC2)CCC1=O	-4	85*	-1	2	nt
O=C(C[C@H]1C[C@@H]2c3cc(NS(=O)(=O)c4ccc(F)cc4)ccc3O[C@@H]2[C@H](CO)O1)NCc1ccccn1	nt	-4	nt	nt	-1
CCCNC(=O)[C@H]1[C@H](CO)[C@H]2Cn3c(ccc(-c4ccccc4)c3=O)[C@H]2N1CC1CC1	nt	-8	nt	nt	-3
COc1ccc(S(=O)(=O)N(C)[C@H]2C[C@H]3c4cc(Oc5ccccc5C)ccc4CCN3C(=O)[C@H]2[C@H](C)O)cc1	-9	-2	-1	-14	17*
CN(C)S(=O)(=O)c1ccc(Cl)c(NC(=O)CNC2(C)CCS(=O)(=O)C2)c1 (stereo not drawn)	-3	5	-1	113*	4
O=C(C[C@@H]1C=C[C@@H](NC(=O)C2CCOCC2)[C@@H](CO)O1)Nc1ccccc1	nt	10	nt	nt	7
COc1ccc(N=C2S/C(=C\c3ccc(OCC(=O)O)cc3)C(=O)N2CCc2c[nH]c3ccccc23)cc1	12	3	11	25	50*
C[C@@H]1CN([C@H](C)CO)C(=O)c2cc(C#CC(C)(C)O)cnc2O[C@H]1CN(C)C(=O)CC1CC1	nt	9	nt	nt	25*
Cc1ccc(C(=O)COC(=O)CCN2C(=O)C3C4C=CC(C5CC45)C3C2=O)cc1 (stereo not drawn)	2	-1	-8	91*	1
CN(C)C(=O)c1cccc(-c2ccc(C3[C@@H]4CN(C(=O)c5ccccn5)C[C@H]3N4)cc2)c1 (stereo partly drawn)	nt	-13	nt	nt	22*!
Cc1ccc(S(=O)(=O)N[C@H]2CC[C@H](CC(=O)NCCN3CCCCC3)O[C@H]2CO)cc1	nt	-18	nt	nt	-5
CNC[C@H]1Oc2cc(-c3cncnc3)ccc2S(=O)(=O)N([C@H](C)CO)C[C@@H]1C	nt	-14	nt	nt	-9
Cc1cc2nc(SCC(=O)O)nc(C)c2cc1C	-6	-7	3	2	-1
CC1=C(C(=O)N2CCOCC2)CC(CC(=O)NCC2CCCCC2)C(=O)N1CCC1=CCCCC1 (stereo not drawn)	0	-4	0	-5	23*
Cc1ccccc1-c1ccc([C@@H]2[C@@H](CO)N3C(=O)CN(C(=O)Cc4ccccn4)C[C@H]23)cc1	nt	4	nt	nt	2
Clc1ccc(OCCOCCN2CCCCC2)c(Br)c1	19*	nt	7	-25	nt
COc1ccc(CNC(=O)C2(c3ccc(Cl)cc3)CC2)cc1	-6	nt	-5	61*	nt
CC(C)NC(=O)N1[C@H](CO)[C@@H](c2ccccc2)C12CN(C(=O)Cc1ccccc1)C2	nt	-4	nt	nt	1
CCC(=O)N[C@H]1C=C[C@@H](CC(=O)NCCN2CCCCC2)O[C@H]1CO	nt	0	nt	nt	-13
C[C@H](CO)N1C[C@H](C)[C@@H](CN(C)C(=O)c2ccc3c(c2)OCO3)Oc2cc(/C=C/c3ccccc3)ccc2S1(=O)=O	3	64	-6	14	16*
SMILES	PKA-R1A activ	S100A4 MyoIIA	PKA-R2B activ	CRFBP-R2 block	SIRT5 inh
C[C@@H]1CCCCO[C@@H](CN(C)C(=O)Nc2ccc(C(F)(F)F)cc2)[C@H](C)CN([C@H](C)CO)C(=O)c2cc(NS(=O)(=O)c3ccc(F)cc3)ccc2O1	nt	-1	nt	nt	0
CC(C)C(NC(=O)c1ccco1)C(=O)NC1CCCCCC1 (stereo not drawn)	-4	4	-7	105*	-2
C=CCN(CC(=O)NCc1ccccc1)C(=O)c1csnn1	-6	nt	-6	87*	nt
C[C@@H]1CN([C@H](C)CO)S(=O)(=O)c2ccc(C#CC3CCCC3)cc2O[C@H]1CN(C)C	nt	1	nt	nt	101*
C[C@H]1CN([C@@H](C)CO)C(=O)Cc2cc(NS(=O)(=O)c3ccc(Cl)cc3)ccc2O[C@@H]1CN(C)Cc1ccc(Cl)c(Cl)c1	nt	-7	nt	nt	15*
Cc1noc(C)c1NC(=O)N(C)C[C@H]1Oc2ccc(NC(=O)Nc3ccc4c(c3)OCO4)cc2CC(=O)N([C@H](C)CO)C[C@@H]1C	nt	39	nt	nt	4

High-throughput results (PubChem BioAssay)
